T cruzi growth-1: blocks T. cruzi growth in NIH3T3 culture. AID 624255. 77,000 tested, 5.9% active. inhibition, % at 8.34 µM. T. cruzi beta-gal in NIH3T3, GalScreen luminescence, 90 h;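 active means mean inhibition above about 93%, with at least 55% of replicates each passing it, limit read from the data, passing the limit was not always enough; inconclusive means only one of those two conditions holds; inactive means neither condition holds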
IDH1 R132H inh: inhibitors of human IDH1 R132H; O75874; IDH1 R132H reductase, diaphorase/resazurin fluorescence, 60 min; inhibition, % at 10 µM; 70,000 tested, 0.18% active; AID 624101; in the data active means inhibition above about 34%; inconclusive means no clear call, values can overlap the other calls; inactive means below about 11%;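 further: 0% = DMSO and 100% = no enzyme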
Target sequence (O75874 whole entry R132H): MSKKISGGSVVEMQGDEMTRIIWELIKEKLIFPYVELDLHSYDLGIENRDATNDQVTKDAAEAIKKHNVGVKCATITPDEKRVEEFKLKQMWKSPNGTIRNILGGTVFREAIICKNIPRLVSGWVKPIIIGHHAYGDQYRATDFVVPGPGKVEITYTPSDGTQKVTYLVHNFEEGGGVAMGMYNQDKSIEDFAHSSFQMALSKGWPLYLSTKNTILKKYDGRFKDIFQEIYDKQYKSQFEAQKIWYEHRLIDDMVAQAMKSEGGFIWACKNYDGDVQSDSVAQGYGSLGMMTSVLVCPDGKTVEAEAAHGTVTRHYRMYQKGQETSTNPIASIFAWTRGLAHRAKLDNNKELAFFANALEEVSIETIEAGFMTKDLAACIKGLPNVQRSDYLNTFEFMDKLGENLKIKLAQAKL
Pf Dd2 growth: inhibitors of Plasmodium falciparum Dd2 growth. P. falciparum Dd2 growth, SYBR Green, 72 h; hits give low values. activity change, % at 10 µM. 94,000 tested, 2.3% active; in the data active means activity change below about -80%; inconclusive means no clear call, values can overlap the other calls
KDM4C inh: blocks human GASC-1 (KDM4C) demethylase activity; Q9H3R0; GST-KDM4C 2-372, H3K9me3 peptide, LANCE TR-FRET; inhibition, % at 12.5 µM; 96,000 tested, 0.15% active; AID 720574;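 active means mean replicate inhibition above about 25%, with at least 55% of replicates also reaching it, limit read from the data, passing the limit was not always enough; inconclusive means only one of those two conditions met; inactive means neither condition met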
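Compound: one test concentration per compound; Material: GST-GASC-1 enzyme fragment 2-372; Amount: GASC-1 enzyme at 10 nM final in reaction; Also added: H3K9me3 peptide substrate, Fe(II), 2-oxoglutarate; Technique: LANCE TR-FRET; Times: 30 min demethylation and 1 h detection at room temperature.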
T cruzi growth-2: blocks T. cruzi growth in NIH3T3 host cells. shares compounds with T cruzi growth-1. 5,600 tested, 72% active. inhibition, % at 8.35 µM. T. cruzi beta-gal in NIH3T3, GalScreen luminescence, 90 h. AID 651739;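 active means mean replicate inhibition above about 95% and at least 55% of replicates individually reaching it, limit read from the data; inconclusive means only one of the two criteria is met; inactive means neither criterion is met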
T cruzi growth-3: inhibitors of T. cruzi proliferation; inhibition, % at 2.09 µM; AID 651740; shares compounds with T cruzi growth-1; 5,600 tested, 21% active; T. cruzi beta-gal in NIH3T3, GalScreen luminescence, 90 h;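 active means mean inhibition above about 95%, with at least 55% of replicates also reaching it, limit read from the data; inconclusive means meets just one of the two conditions; inactive means meets neither condition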;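 further: plate controls were neutral control median for no effect and positive control median for full effect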
3T3 cytotox: cytotoxicity in mouse NIH/3T3 fibroblasts. 5,600 tested, 14% active. shares compounds with T cruzi growth-1. AID 651742. cytotoxicity (signal decrease), % at 8.35 µM. NIH/3T3 viability, CellTiter-Glo ATP luminescence, 90 h;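 active means mean signal decrease across replicates above about 35% based on untreated-well scatter, with enough replicates individually passing, limit read from the data; inconclusive means no rule stated though some were filed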;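 further: 0% = median of neutral control wells and 100% = median of positive control wells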
NIH3T3 tox 2: NIH/3T3 (mouse) viability loss; inhibition, % at 24.9 µM; 5,600 tested, 56% active; NIH/3T3 viability, CellTiter-Glo ATP luminescence, 90 h; shares compounds with T cruzi growth-1;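 active means mean loss of cell viability signal at or above a set limit, and enough replicates individually reaching it; inconclusive means meets only the mean limit or only the replicate share; inactive means meets neither condition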;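 further: 0% = median of neutral control wells and 100% = median of positive control wells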
The depositor's hits bear a star; ? = inconclusive; . = not tested or not shown. Sampled rows, rich in hits. Any-hit rate of the full collection: about 5.8%.

SMILES	T cruzi growth-1	IDH1 R132H inh	Pf Dd2 growth	KDM4C inh	T cruzi growth-2	T cruzi growth-3	3T3 cytotox	NIH3T3 tox 2
Cc1ccccc1-c1ccc([C@H]2[C@H]3CN(C(=O)Nc4cccc(F)c4)CCCCN3[C@H]2CO)cc1	92	.	-29	1	.	.	.	.
CC(C)CC#Cc1ccc([C@@H]2[C@H](CO)N3CCCCN(C(=O)c4ccc5c(c4)OCO5)C[C@@H]23)cc1	106*	.	-42	1	104*	64	31	105*
Cc1c(Cl)cccc1NC(=O)Cn1cc(C(=O)c2ccccc2)c2ccccc21	.	0	.	.	.	.	.	.
O=C([C@H]1[C@H](CO)[C@H]2Cn3c(ccc(C4=CCCC4)c3=O)[C@H]2N1Cc1nccs1)N1CCCCC1	68	.	10	3	.	.	.	.
C[C@@H]1CCCCO[C@@H](CN(C)Cc2ccc(C(F)(F)F)cc2)[C@@H](C)CN([C@@H](C)CO)C(=O)c2cc(NC(=O)Nc3ccccc3)ccc2O1	75	0	19	0	.	.	.	.
Cc1cc(=O)[nH]c(SCCOc2c(C)ccc(C)c2Cl)n1	.	1	.	.	.	.	.	.
C[C@H](CO)N1C[C@H](C)[C@H](CN(C)CC2CC2)Oc2c(NC(=O)Nc3ccc(C(F)(F)F)cc3)cccc2C1=O	118*	1	-53	1	101*	100*	-16	29
Cc1ccc(S(=O)(=O)Nc2ccc3c(c2)C(=O)N([C@@H](C)CO)C[C@@H](C)[C@H](CN(C)S(=O)(=O)c2ccccc2)OCCCC[C@@H](C)O3)cc1	105*	-2	-51	0	106*	72	7	23
COc1ccc(CN2[C@@H]3CN(C(=O)Nc4ccc(F)cc4)c4ccccc4[C@@H]3[C@@H]2CO)cc1	46	.	1	-2	.	.	.	.
CC=Cc1ccc2n(c1=O)C[C@@H]1[C@@H](CO)[C@H](C(=O)NCCc3cn(C)cn3)N(C(=O)CC)[C@H]21 (mixture of isomers)	.	.	17	0	.	.	.	.
CC(C)CC#Cc1cnc2c(c1)C(=O)N([C@@H](C)CO)C[C@@H](C)[C@H](CN(C)C(=O)C1CCCCC1)O2	?	-2	-53	0	?	32	-10	81*
COc1cccc(S(=O)(=O)N(C)C[C@@H]2Oc3ncc(/C=C/c4ccccc4)cc3C(=O)N([C@H](C)CO)C[C@@H]2C)c1	106*	0	-58	-1	105*	73	?	77*
CCCN(C)C[C@@H]1OCCCC[C@@H](C)Oc2ccc(NC(=O)Nc3cccc4ccccc34)cc2C(=O)N([C@H](C)CO)C[C@@H]1C	71	-1	?	-1	.	.	.	.
O=C(C[C@H]1C[C@@H]2c3cc(NC(=O)C4CCOCC4)ccc3O[C@@H]2[C@@H](CO)O1)NCc1ccc(Oc2ccccc2)cc1	156*	0	-69	0	33	-11	-12	12
Cc1ccc(S(=O)(=O)Nc2ccc3c(c2)C(=O)N([C@H](C)CO)C[C@@H](C)[C@@H](CN(C)S(=O)(=O)c2ccc(C)cc2)O3)cc1	42	0	13	2	.	.	.	.
C[C@@H]1CN([C@@H](C)CO)C(=O)c2cc(C#CCN(C)C)cnc2O[C@H]1CN(C)C(=O)c1cccc(F)c1	82	0	0	1	.	.	.	.
COc1ccc2c3c(n(C)c2c1)[C@H](CO)N(S(=O)(=O)c1ccc(C)cc1)CC31CN(S(=O)(=O)c2ccc(C)cc2)C1	.	.	-62	0	.	.	.	.
COc1ccc(Cl)cc1NC(=O)CSc1nnc(-c2ccccc2)n1C	.	0	.	.	.	.	.	.
C[C@H](CO)N1C[C@H](C)[C@H](CN(C)C(=O)C2CCCCC2)OCCCC[C@H](C)Oc2ccc(NC(=O)NC3CCCCC3)cc2C1=O	83	12	-23	11	.	.	.	.
O=C(c1ccccc1F)N1CC[C@H]2[C@H](CO)Nc3ccc(C#Cc4ccccc4)cc3[C@H]21	108*	.	-39	-1	111*	81	20	?
C[C@H](CO)N1C[C@H](C)[C@@H](CN(C)Cc2ccccc2)Oc2ncc(C#CCc3ccccc3)cc2C1=O	.	.	-73	2	.	.	.	.
C[C@H]1CCCCO[C@H](CN(C)C(=O)Nc2cccc3ccccc23)[C@@H](C)CN([C@@H](C)CO)C(=O)c2cc(NC(=O)Nc3ccc(C(F)(F)F)cc3)ccc2O1	52	.	18	0	.	.	.	.
CC(C)CC#Cc1ccc2c(c1)O[C@H](CN(C)CC1CC1)[C@H](C)CN([C@H](C)CO)S2(=O)=O	105*	-1	-46	-2	108*	63	13	106*
O=S(=O)(c1ccccc1F)N1CCCCN2[C@H](CO)[C@@H](c3ccc(-c4ccncc4)cc3)[C@H]2C1	85	.	11	0	.	.	.	.
C[C@H](CO)N1C[C@H](C)[C@@H](CN(C)S(=O)(=O)c2ccccc2)OCCCC[C@H](C)Oc2ccc(NS(=O)(=O)c3ccc(F)cc3)cc2C1=O	57	.	-23	-1	.	.	.	.
SMILES	T cruzi growth-1	IDH1 R132H inh	Pf Dd2 growth	KDM4C inh	T cruzi growth-2	T cruzi growth-3	3T3 cytotox	NIH3T3 tox 2
Cc1cc(C(=O)Nc2cccc3c2O[C@@H](CN(C)Cc2ccc(C(=O)O)cc2)[C@H](C)CN([C@H](C)CO)C3=O)n(C)n1	.	3	-1	2	.	.	.	.
O=C(Nc1ccccc1)[C@H]1[C@H](CO)[C@H]2Cn3c(ccc(C4=CCCCC4)c3=O)[C@H]2N1Cc1ccccn1	.	.	3	6	.	.	.	.
COc1ccc(C#Cc2cccc(-c3nc(C(=O)O)cc4c3[C@H](CCO)N(S(=O)C(C)(C)C)C4)c2)cc1OC (some centres not stated)	60	.	.	13	.	.	.	.
COc1ccc(NC(=O)Nc2ccc3c(c2)C(=O)N([C@@H](C)CO)C[C@H](C)[C@H](CN(C)Cc2ccc(Cl)c(Cl)c2)OCCCC[C@@H](C)O3)cc1	125*	0	-39	0	101*	115*	11	-8
C[C@@H]1CN([C@H](C)CO)C(=O)Cc2cc(N(C)C)ccc2O[C@@H]1CN(C)Cc1ccc(C(F)(F)F)cc1	50	0	4	-2	.	.	.	.
CCOc1cc([N+](=O)[O-])ccc1NC(=O)CC1Sc2ccccc2NC1=O (configuration not stated)	.	0	.	.	.	.	.	.
O=C(CN1CCOCC1)N1CCCCN2[C@H](C1)[C@H](c1ccc(C#Cc3ccccc3F)cc1)[C@@H]2CO	107*	.	-6	0	55	22	32	89*
C[C@H](CO)N1C[C@H](C)[C@@H](CN(C)S(=O)(=O)c2ccc(F)cc2)Oc2cc(-c3cccc(F)c3)ccc2S1(=O)=O	118*	.	-71	-2	97*	104*	39*	42*

Screening data as filed in PubChem BioAssay.
